Compounds with a hit are over-represented: about 1.5% of the library has one in this group of screens.
PP5 inh: PP5 (human) phosphatase inhibition | P53041 | purified PP5c, OMFP substrate fluorescence | inhibition, % at 6.7 µM | actives 0.18% (n = 320,000) | AID 1987;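 active = inhibition above the campaign's mean inhibition across all tested compounds plus 3 SD, cut at about 9.5% in these data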;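 also: 0% = DMSO only and 100% = 100 µM cantharidin control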
PP1 counter: blocks human PP1-alpha phosphatase, a PP5 counter-screen; P62136; purified PP1alpha, OMFP fluorescence; actives 0.9% (n = 320,000); AID 2235; inhibition, % at 6.7 µM;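 active = inhibition above the mean inhibition of all tested compounds plus 3 SD, computed separately for each screening campaign, cut at about 15% in these data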
Target sequence (P62136 whole entry, looked up): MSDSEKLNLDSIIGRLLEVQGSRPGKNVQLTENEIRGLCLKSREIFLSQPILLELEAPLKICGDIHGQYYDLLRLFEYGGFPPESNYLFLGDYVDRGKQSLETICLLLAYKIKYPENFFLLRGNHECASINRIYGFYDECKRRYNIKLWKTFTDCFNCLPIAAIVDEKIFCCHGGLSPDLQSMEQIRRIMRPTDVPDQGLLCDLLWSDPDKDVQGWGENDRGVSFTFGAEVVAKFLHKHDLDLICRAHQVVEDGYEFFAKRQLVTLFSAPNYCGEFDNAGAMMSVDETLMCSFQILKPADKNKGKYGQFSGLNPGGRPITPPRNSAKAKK
RBBP9 inhibitor: blocks human serine hydrolase RBBP9; O75884; recombinant RBBP9, FP-Rh probe fluorescence polarization; inhibition, % at 7.94 µM; actives 0.2% (n = 220,000);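 active = inhibition above the campaign mean of all tested compounds plus 3 SD, cut at about 14% in these data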;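 also: plate controls were DMSO wells with RBBP9 for no effect and wells lacking RBBP9 protein for full effect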
Target sequence (O75884 whole entry, looked up): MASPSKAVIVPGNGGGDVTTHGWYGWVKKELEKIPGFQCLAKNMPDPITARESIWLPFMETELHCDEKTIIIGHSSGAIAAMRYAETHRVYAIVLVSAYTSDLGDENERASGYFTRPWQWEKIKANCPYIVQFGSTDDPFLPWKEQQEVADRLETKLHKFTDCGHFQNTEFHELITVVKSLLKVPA
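Test system: recombinant human RBBP9; Timing: 30 min then 45 min, 25 °C; Detection: fluorescence polarization; Control set: RBBP9 with DMSO as uninhibited control, no-protein wells as full inhibition; Compound dosing: one concentration, 7.94 µM nominal, 0.794% DMSO; Probe or stimulus: FP-Rh activity-based probe, 375 nM before mixing.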
p97 inhibitor: blocks human p97 ATPase activity; AID 1481; inhibition, % at 8 µM; recombinant p97 ATPase, Kinase-Glo ATP luminescence, 3 h; P55072; actives 0.42% (n = 220,000); in the data active = inhibition above about 15%;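 also: 0% = DMSO vehicle and 100% = wells lacking enzyme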
Hsp70 act: transcriptional activators of Hsp70; actives 0.04% (n = 200,000); HeLa Hsp70 promoter luciferase reporter, luminescence; scaled: vehicle 0, proteasome-inhibitor control 100%; activation, % at 10 µM;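 active = activation above the mean across all tested compounds plus 3 SD, cutoff set per campaign, cut at about 5.5% in these data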;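 also: 100% = MG132 at 30 µM as the positive control and 0% = DMSO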
PKD1 inh: PKD1 (human) kinase inhibition; actives 0.056% (n = 200,000); Q15139; AID 797; inhibition, % (concentration not given with the values); PKD1 kinase fluorescence polarization assay; in the data active = inhibition above about 50%
RBBP9 confirm: confirmation of human RBBP9 inhibitors | shares compounds with RBBP9 inhibitor | recombinant RBBP9, FP-Rh probe fluorescence polarization | inhibition, % at 7.94 µM | actives 36% (n = 410) | AID 1537;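 active = inhibition above the hit cutoff derived for the primary screen, cut at about 15% in these data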;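 also: 0% = RBBP9 with DMSO and 100% = wells lacking RBBP9 protein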
Starred values were filed as active, the others as inactive.

`CCOC(=O)C1=C(C)N(c2ccc(C)cc2)C(=O)/C1=C\c1ccc(O)c(OC)c1` gave PP5 inh 3, PP1 counter 0, RBBP9 inhibitor 15*, p97 inhibitor 10 and RBBP9 confirm 29*.
Screening O=C(CSc1nnc(-c2ccncc2)n1-c1ccccc1)NC1CC1 returned PP5 inh 3 and PP1 counter -1.
O=[N+]([O-])c1ccc(Nc2c3ccccc3nc3ccccc23)cc1 was read as RBBP9 inhibitor 16*, p97 inhibitor 10, Hsp70 act 0, PKD1 inh 67* and RBBP9 confirm 12.
Cc1ccc(C)c(OCCC(=O)OC(C)C(=O)Nc2c(C)n(C)n(-c3ccccc3)c2=O)c1 (stereo unspecified) was read as PP5 inh -1 and PP1 counter -7.
Screening CC(C)C[C@H](N)c1nnc(SCc2ccc(Cl)cc2)o1 returned PP5 inh -1, PP1 counter -2, RBBP9 inhibitor 16*, p97 inhibitor 2 and RBBP9 confirm 10.
`Cc1nc(SCC(=O)Nc2ccc(CN3CCCC3)cc2)c2c(C)c(C)sc2n1` gave PP5 inh 0 and PP1 counter -1.
`Cc1c(/C=N/NC(=O)c2cccnc2)c2ccccn2c1C(=O)c1ccc(F)cc1` gave PP5 inh -2, PP1 counter 0, RBBP9 inhibitor -16, p97 inhibitor -2, Hsp70 act 0 and PKD1 inh -2.
Cc1nc(C)c(-c2ccnc(/N=C/NO)n2)s1 was read as PP5 inh 0, PP1 counter -6, RBBP9 inhibitor -2 and p97 inhibitor 5.
Screening COc1ccc(OC(C)C(=O)N2CCCc3ccccc32)cc1 (stereo unspecified) returned PP5 inh 3, PP1 counter 3, RBBP9 inhibitor 17*, p97 inhibitor 1, Hsp70 act 1, PKD1 inh 0 and RBBP9 confirm 5.
Screening COc1ccc(OC)c(S(=O)(=O)N2CCC(C(=O)NC3CCCC3)CC2)c1 returned PP5 inh 0 and PP1 counter 5.
Screening Cn1nnc2cc(C(=O)N3CCN(c4ccccn4)CC3)ccc21 returned PP5 inh 0 and PP1 counter 1.
`Cc1nc2ncccn2c1-c1csc(Nc2ccc(N(C)C)cc2)n1` gave RBBP9 inhibitor 24*, p97 inhibitor 3, Hsp70 act 0, PKD1 inh 9 and RBBP9 confirm 21*.
`Oc1ccc(/C=N/NC2=NCCCCC2)cc1` gave PP5 inh 1, PP1 counter -3, RBBP9 inhibitor 16*, p97 inhibitor 2, Hsp70 act 0, PKD1 inh 1 and RBBP9 confirm 12.
For CCC(Sc1nc2cc(OC)c(OC)cc2c(=O)n1CCc1ccc(S(N)(=O)=O)cc1)C(=O)NCCOC (stereo unspecified) the results were PP5 inh 1, PP1 counter -1, RBBP9 inhibitor -12, p97 inhibitor 2, Hsp70 act 0 and PKD1 inh 2.
`Fc1ccccc1NC(=S)N1CCN(Cc2ccccc2)CC1` gave PP5 inh -3, PP1 counter -1, RBBP9 inhibitor -5, p97 inhibitor -2, Hsp70 act 0 and PKD1 inh -7.
`COc1ccc(-c2cc(-c3c(O)c(OC)c4occc4c3OC)[nH]n2)cc1OC` gave PP5 inh 6, PP1 counter 3, RBBP9 inhibitor 15*, p97 inhibitor 1, Hsp70 act 0, PKD1 inh -2 and RBBP9 confirm 53*.
`CC1=NN(c2ccc(C(=O)O)c(N)c2)C(=O)C1` gave PP5 inh 4, PP1 counter 1, RBBP9 inhibitor 6, p97 inhibitor 10, Hsp70 act 0 and PKD1 inh 3.
Screening N#CC1=C(N)Oc2ccc3ccc(O)cc3c2C1c1ccsc1 (stereo unspecified) returned RBBP9 inhibitor 53*, p97 inhibitor 4, Hsp70 act 0, PKD1 inh -2 and RBBP9 confirm 47*.
For Cc1[nH][nH]c(=O)c1C(c1ccc(-c2ccc(Cl)c(Cl)c2)o1)c1c(C)[nH][nH]c1=O the results were PP5 inh 0, PP1 counter 2, RBBP9 inhibitor -1, p97 inhibitor 6, Hsp70 act 0 and PKD1 inh 2.
Screening CS(=O)(=O)Nc1ccc(C2=NN(C(=O)c3ccccc3)C(c3cccs3)C2)cc1 (stereo unspecified) returned PP5 inh 1 and PP1 counter 4.
`COc1ccc(C(=O)N(CC(=O)NC(C)(C)C)c2ccc3c(c2)OCCO3)cc1OC` gave PP5 inh -1, PP1 counter -1, RBBP9 inhibitor 15*, p97 inhibitor 6, Hsp70 act 0, PKD1 inh 0 and RBBP9 confirm 6.
Screening COc1ccc(C2=CC(=O)C=CC2=O)cc1 returned RBBP9 inhibitor 51*, p97 inhibitor 11 and RBBP9 confirm 85*.
COc1ccc(C(=O)NCC(=O)N2CCN(c3ncccn3)CC2)cc1OC was read as PP5 inh 2 and PP1 counter 3.
`CCOC(=O)C(CCCCCOc1ccc([N+](=O)[O-])cc1)C(=O)OCC` gave PP5 inh 2, PP1 counter 2, RBBP9 inhibitor 18*, p97 inhibitor -1, Hsp70 act 0, PKD1 inh 7 and RBBP9 confirm 6.
CCOc1ccc(NC(=O)c2ccc(OC)cc2)cc1 was read as PP5 inh 2, PP1 counter 0, RBBP9 inhibitor -6, p97 inhibitor 1, Hsp70 act 0 and PKD1 inh -12.
For CN=c1scc(-c2ccccc2F)n1/N=C/c1ccc(O)c(O)c1O the results were RBBP9 inhibitor 33*, p97 inhibitor -4, Hsp70 act 0, PKD1 inh -5 and RBBP9 confirm 59*.
Cc1ccc(COc2ccc(CNCCCN3CCCCCC3=O)cc2)cc1 was read as PP5 inh 0 and PP1 counter -4.
COc1ccc(OC)c(NC(=O)C2CCN(S(=O)(=O)c3c(C)noc3C)CC2)c1 was read as PP5 inh -2, PP1 counter -2, RBBP9 inhibitor 16*, p97 inhibitor 3, Hsp70 act 0, PKD1 inh -6 and RBBP9 confirm 7.
`Cc1cc(C(=O)NN=C2C3CC4CC(C3)CC2C4)c2ccccc2n1` gave PP5 inh 4, PP1 counter 3, RBBP9 inhibitor 15*, p97 inhibitor 2, Hsp70 act 0, PKD1 inh -1 and RBBP9 confirm 7.
`O=C(NNc1cc(N2CCOCC2)nc(N2CCOCC2)n1)c1ccc(Cl)c(Cl)c1` gave PP5 inh 6, PP1 counter 2, RBBP9 inhibitor -2, p97 inhibitor 3, Hsp70 act 0 and PKD1 inh -4.

Screens deposited in PubChem by several laboratories.
